Results as given in ChEMBL document CHEMBL2380292, “Discovery of SAR184841, a potent and long-lasting inhibitor of 11β-hydroxysteroid dehydrogenase type 1, active in a physiopathological animal model of T2D” (Bioorg Med Chem Lett, 2013).

Experiments:
[1] = tested on: Mus musculus; test: Antidiabetic activity in diet induced obese C57Bl/6J mouse assessed as plasma insulin level at 3 mg/kg, po qd administered for 4 weeks (reference value: 3.6 +/- 0.2 ng/mL); assay type: functional
[2] = tested on: Mus musculus; test: Antidiabetic activity in diet induced obese C57Bl/6J mouse assessed as plasma insulin level at 1 mg/kg, po qd administered for 4 weeks (reference value: 3.6 +/- 0.2 ng/mL); assay type: functional
[3] = tested on: Mus musculus; test: Antidiabetic activity in diet induced obese C57Bl/6J mouse assessed as plasma glucose level at 10 mg/kg, po qd administered for 4 weeks (reference value: 297 +/- 15 mg/dL); assay type: functional
[4] = tested on: Mus musculus; test: Antidiabetic activity in diet induced obese C57Bl/6J mouse assessed as plasma glucose level at 3 mg/kg, po qd administered for 4 weeks (reference value: 297 +/- 15 mg/dL); assay type: functional
[5] = tested on: Mus musculus; test: Inhibition of 11beta-HSD1 in mouse liver at 3 mg/kg, po after 24 hrs; assay type: functional
Procedure, shortened: (§1)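 Pharmacodynamic study in mice: single oral 3 mg/kg dose, with liver and fat 11β-HSD1 activity followed over 24 h post-dosing.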

[6] = tested on: Mus musculus; test: Inhibition of 11beta-HSD1 in mouse adipose tissue at 3 mg/kg, po after 7 hrs; assay type: functional; procedure, shortened: as §1
[7] = Oral bioavailability in rat at 10 mg/kg; assay type: ADME, organism-based; conditions: in vivo
[8] = Volume of distribution at steady state in rat at 3 mg/kg, iv and 10 mg/kg, po; assay type: ADME, organism-based; conditions: in vivo, read-out: Vdss
[9] = Cmax in rat plasma at 10 mg/kg, po; assay type: ADME, organism-based; parameters: dose 10 mg/kg, route oral
[10] = tested on: Salmonella typhimurium; test: Genotoxicity in Salmonella typhimurium by Ames test; assay type: toxicity, organism-based; conditions: salmonella enterica subsp. enterica serovar typhimurium
[11] = tested on: Mus musculus; test: Ex vivo inhibition of 11beta-HSD1 in C57Bl/6J mouse subcutaneous fat at 30 mg/kg, po after 16 hrs; assay type: functional
Procedure, shortened: (§2)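 Mice given a single oral dose as a suspension in Tween 80/0.6% methylcellulose (0.5/99.5, v/v) at 10 mL/kg. At 2 h or 16 h post-dose, animals were killed by cervical dislocation and 50 mg liver and 200 mg subcutaneous fat were taken for 11β-HSD1 activity. Reactions were stopped with HCl 1 N/methanol (1/1). 3H-cortisone and 3H-cortisol were quantified by HPLC with flow scintillation detection.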

[12] = tested on: Liver microsomes; test: Metabolic stability in rat liver microsomes; assay type: ADME, Microsome
[13] = tested on: Liver; test: Metabolic stability in mouse liver microsomes; assay type: ADME, Microsome
[14] = target: T1, 11-beta-hydroxysteroid dehydrogenase type 2 (Homo sapiens, UniProt P80365); test: Inhibition of human 11beta-HSD2
T1 sequence (P80365 whole entry): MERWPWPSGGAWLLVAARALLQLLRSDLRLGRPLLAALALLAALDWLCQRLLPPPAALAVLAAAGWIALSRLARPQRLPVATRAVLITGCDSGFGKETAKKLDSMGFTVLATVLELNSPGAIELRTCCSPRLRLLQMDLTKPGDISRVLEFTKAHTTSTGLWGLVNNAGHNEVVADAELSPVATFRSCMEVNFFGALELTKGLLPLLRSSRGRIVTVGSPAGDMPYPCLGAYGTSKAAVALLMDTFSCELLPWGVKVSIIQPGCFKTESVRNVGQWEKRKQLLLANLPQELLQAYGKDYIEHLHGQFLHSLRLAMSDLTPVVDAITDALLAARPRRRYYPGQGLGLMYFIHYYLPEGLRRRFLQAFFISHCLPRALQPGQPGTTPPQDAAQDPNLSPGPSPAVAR

[15] = target: 11-beta-hydroxysteroid dehydrogenase 1 (Mus musculus, UniProt P50172); test: Inhibition of mouse recombinant 11beta-HSD1 by scintillation proximity assay
Sequence of 11-beta-hydroxysteroid dehydrogenase 1 (Mus musculus, UniProt P50172) (P50172 whole entry): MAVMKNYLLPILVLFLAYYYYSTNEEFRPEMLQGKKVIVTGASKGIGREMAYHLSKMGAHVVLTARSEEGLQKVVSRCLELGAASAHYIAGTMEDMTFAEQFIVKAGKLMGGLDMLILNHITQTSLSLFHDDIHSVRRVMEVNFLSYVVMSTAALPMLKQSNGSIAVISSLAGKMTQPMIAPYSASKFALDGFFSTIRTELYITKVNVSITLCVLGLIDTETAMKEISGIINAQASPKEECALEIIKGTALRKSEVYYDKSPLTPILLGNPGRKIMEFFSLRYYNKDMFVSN

[16] = target: 11-beta-hydroxysteroid dehydrogenase 1 (Homo sapiens, UniProt P28845); test: Inhibition of human recombinant 11beta-HSD1 by scintillation proximity assay
Sequence of 11-beta-hydroxysteroid dehydrogenase 1 (Homo sapiens, UniProt P28845) (P28845 whole entry): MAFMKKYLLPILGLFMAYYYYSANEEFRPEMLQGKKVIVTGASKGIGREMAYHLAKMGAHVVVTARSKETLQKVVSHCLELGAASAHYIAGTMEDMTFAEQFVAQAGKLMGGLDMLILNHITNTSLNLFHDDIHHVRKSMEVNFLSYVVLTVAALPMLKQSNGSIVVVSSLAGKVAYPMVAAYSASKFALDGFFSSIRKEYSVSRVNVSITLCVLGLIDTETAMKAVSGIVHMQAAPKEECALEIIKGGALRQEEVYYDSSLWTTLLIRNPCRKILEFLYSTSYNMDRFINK

[17] = tested on: Mus musculus; test: Ex vivo inhibition of 11beta-HSD1 in C57Bl/6J mouse liver at 3 mg/kg, po after 16 hrs; assay type: functional; procedure, shortened: as §2
[18] = species: Mus musculus; test: Toxicity in C57Bl/6J mouse assessed as HPA axis biomarker modification; assay type: organism-based; conditions: in vivo
[19] = tested on: Mus musculus; test: Hepatotoxicity in C57Bl/6J mouse assessed as alteration of liver function biomarkers at 1 to 10 mg/kg, po after 4 weeks; assay type: toxicity, organism-based; parameters: dose 1-10 mg/kg, route oral; conditions: in vivo, 672 h
[20] = tested on: Mus musculus; test: Antidiabetic activity in po dosed C57Bl/6J mouse assessed as reduction in plasma insulin level administered for 4 weeks; assay type: functional, organism-based
[21] = tested on: Mus musculus; test: Antidiabetic activity in po dosed C57Bl/6J mouse assessed as reduction in plasma glucose level administered for 4 weeks; assay type: functional, organism-based
[22] = tested on: Mus musculus; test: Antidiabetic activity in diet induced obese C57Bl/6J mouse assessed as liver triglyceride level at 10 mg/kg, po qd administered for 4 weeks (reference value: 210.5 +/- 15.4 mg/g); assay type: functional
[23] = tested on: Mus musculus; test: Antidiabetic activity in diet induced obese C57Bl/6J mouse assessed as liver triglyceride level at 3 mg/kg, po qd administered for 4 weeks (reference value: 210.5 +/- 15.4 mg/g); assay type: functional
[24] = tested on: Mus musculus; test: Antidiabetic activity in diet induced obese C57Bl/6J mouse assessed as liver triglyceride level at 1 mg/kg, po qd administered for 4 weeks (reference value: 210.5 +/- 15.4 mg/g); assay type: functional
[25] = tested on: Mus musculus; test: Antidiabetic activity in diet induced obese C57Bl/6J mouse assessed as plasma cholesterol level at 10 mg/kg, po qd administered for 4 weeks (reference value: 154.3 +/- 8.6 mg/dL); assay type: functional
[26] = tested on: Mus musculus; test: Antidiabetic activity in diet induced obese C57Bl/6J mouse assessed as plasma cholesterol level at 3 mg/kg, po qd administered for 4 weeks (reference value: 154.3 +/- 8.6 mg/dL); assay type: functional
[27] = tested on: Mus musculus; test: Antidiabetic activity in diet induced obese C57Bl/6J mouse assessed as plasma cholesterol level at 1 mg/kg, po qd administered for 4 weeks (reference value: 154.3 +/- 8.6 mg/dL); assay type: functional
[28] = tested on: Mus musculus; test: Antidiabetic activity in diet induced obese C57Bl/6J mouse assessed as plasma triglyceride level at 10 mg/kg, po qd administered for 4 weeks (reference value: 36.2 +/- 2.1 […]); assay type: functional
[29] = tested on: Mus musculus; test: Antidiabetic activity in diet induced obese C57Bl/6J mouse assessed as plasma triglyceride level at 3 mg/kg, po qd administered for 4 weeks (reference value: 36.2 +/- 2.1 […]); assay type: functional
[30] = tested on: Mus musculus; test: Antidiabetic activity in diet induced obese C57Bl/6J mouse assessed as plasma leptin level at 10 mg/kg, po qd administered for 4 weeks (reference value: 22.5 +/- 2.4 ng/mL); assay type: functional
[31] = tested on: Mus musculus; test: Antidiabetic activity in diet induced obese C57Bl/6J mouse assessed as plasma leptin level at 3 mg/kg, po qd administered for 4 weeks (reference value: 22.5 +/- 2.4 ng/mL); assay type: functional
[32] = tested on: Mus musculus; test: Antidiabetic activity in diet induced obese C57Bl/6J mouse assessed as plasma leptin level at 1 mg/kg, po qd administered for 4 weeks (reference value: 22.5 +/- 2.4 ng/mL); assay type: functional
[33] = in vivo; conditions: rat, adipose tissue, po, 10 mg/kg

bioavailability [7]: 25% | Vd [8]: 14 L/kg | Cmax [9]: 556 ng/mL | Stability [12]: 15% | Stability [13]: 13% | IC50 [14]: 4 µM | IC50 [15]: 6 nM | IC50 [16]: 4 nM | Kp [33]: 2.2
SMILES: CC(C)(C)N1CCN(c2ccc(N3CCN(C(=O)N[C@H]4C5CC6CC4C[C@](C(N)=O)(C6)C5)c4ccccc43)nc2)CC1
Activity [1]: 2.3 ng/mL | Activity [2]: 2.8 ng/mL | Activity [3]: 224.6 mg/dL | Activity [4]: 251 mg/dL | inhibition in vivo at 3 mg/kg [5]: 60% | inhibition in vivo at 3 mg/kg [6]: > 90% | Activity [10]: Non-toxic | inhibition in vivo at 30 mg/kg [11]: 60% | inhibition in vivo at 3 mg/kg [17]: > 50% | Activity [18]: Non-toxic | Activity [19]: Non-toxic | Activity [20]: Dose-dependent effect | Activity [21]: Dose-dependent effect | Activity [22]: 129.1 mg/g | Activity [23]: 142.8 mg/g | Activity [24]: 167.4 mg/g | Activity [25]: 123.6 mg/dL | Activity [26]: 125.1 mg/dL | Activity [27]: 127.7 mg/dL | Activity [28]: 35 mg/mL | Activity [29]: 38.4 mg/mL | Activity [30]: 12.5 ng/mL | Activity [31]: 12.5 ng/mL | Activity [32]: 14.9 ng/mL
